An excerpt weighted towards active compounds, which were near 2.6% of everything screened.
Rce1 inhib = inhibitors of yeast Ras-converting enzyme; yeast membranes, quenched prenylated peptide cleavage fluorescence; calls only; hit rate 0.27% among 290,000; AID 2563;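 active means fall in fluorescence gain of 50% or more versus controls, with final raw signal at or below 3038400; inconclusive means same 50% fall but final raw signal above 3038400; inactive means fall in fluorescence gain under 50%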
T cell modulator = T cell immune modulation candidate; 2C CD8+ T cell-vesicle binding, flow cytometry; hits give low values; response (vesicle binding), % at 7 µM; hit rate 0.068% among 330,000; AID 2052;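 active means response, share of CD8 T cells binding vesicles, and their 90th percentile fluorescence all below set limits, cut at about 80% in these data, passing the limit was not always enough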;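 further: values below 100% mean blocked vesicle binding to the CD8+ T cells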
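System: murine 2C transgenic CD8+ T lymphocytes; also added: QL9-loaded Drosophila micro-vesicles; times: binding 1.5 h at 37 °C; measured by: flow cytometry, PE anti-B7-1 (FL2) versus Alexa647 anti-CD8 (FL8), PFA-fixed; control set: Peptide-free naked vesicles (low) and QL9 vesicles with 0.7% DMSO vehicle (high)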
GRK2 aptamer HTS = inhibitors of human GRK2 displacing RNA aptamer; P25098; bead flow cytometry, FAM-aptamer displacement from GRK2; inhibition of aptamer binding, % at 10 µM; hit rate 0.59% among 330,000;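 active means inhibition of aptamer binding above 40%, roughly 3 SD of noise, on plates passing a quality check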;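 further: median bead fluorescence of bound FAM aptamer so fluorescent compounds give negative values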
SKN-1 block = C. elegans SKN-1 inhibition. hit rate 0.49% among 360,000. inhibition, % at 21.8 µM. C. elegans VP596 Pgst-4::GFP/RFP ratio, acrylamide-induced, 24 h;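 active means interference check ratio from 0.5 to 1.5 plus GFP to RFP signal ratio inhibition reaching or exceeding a fixed threshold, cut at about 30% in these data, passing the limit was not always enough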
Rin1-Abl PPI inh = human Rin1-Abl interaction inhibition; P00519+Q13671; TR-FRET Rin1/Abl binding, biochemical; inhibition, % at 7.35 µM; hit rate 0.4% among 360,000; AID 588664; in the data active means inhibition above about 5%, passing the limit was not always enough
Myeloid diff 2 = compounds promoting myeloid differentiation. ER-HoxA9 myeloid progenitors, lysozyme-GFP differentiation, flow cytometry. calls only at 10 µM. hit rate 1% among 360,000. AID 624256;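 active means normalized GFP-positive differentiation at or above the plate's own cutoff, the solvent-only control mean plus 3 SD; inconclusive means no clear call, values can overlap the other calls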;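 further: cells exposed to compound for four days before flow analysis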
Myeloid diff CP1 = compounds promoting myeloid differentiation; shares compounds with Myeloid diff 2; ER-HoxA9 myeloid progenitors, GFP/Mac1 double-positive flow; hit rate 2% among 2,300; calls only;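 active means share of green or green-and-red cells above 9 and 9% in run 1 or 4 and 3% in run 2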
GFP autofluor = compound fluorescence in myeloid differentiation counter-screen; ER-HoxA9 myeloid progenitors, no estrogen, GFP autofluorescence flow cytometry; vehicle wells 0%, positive control 100%; shares compounds with Myeloid diff 2; hit rate 7.4% among 2,300; fluorescence response, % (test concentration not listed);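 active means over 5% cells positive for green fluorescent reporter, or over 2% positive for both it and APC stain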
Of the large screens only hits and unclear results are named; the others gave an inactive call (follow-up assays come after a bar, where shown).

CCCCn1c(N)c(N(CC(C)C)C(=O)c2cc(-c3ccncc3)nc3ccccc23)c(=O)[nH]c1=O	Myeloid diff 2 active | Myeloid diff CP1 inactive | GFP autofluor inactive
CCOc1cc(C(=S)N2CCOCC2)ccc1OC(=O)/C=C/c1ccc(OC)c(OC)c1	none | Myeloid diff CP1 inactive | GFP autofluor inactive
CC(C)CSc1ncnc2c1oc1nc3c(cc12)COC(C)(C)C3	none | Myeloid diff CP1 inactive | GFP autofluor inactive
O=C(CCN1C(=O)[C@@H]2Cc3ccccc3CN2C1=O)N[C@H](Cc1ccccc1)C(=O)O	none
CC1(C)Cc2c(cnn2-c2ccccc2)C(NC(=O)C2(C(N)=O)CC2)C1 (centres undefined)	Myeloid diff 2 active | Myeloid diff CP1 inactive | GFP autofluor inactive
C[n+]1c(/C=C/c2ccc(O)cc2)ccc2ccccc21	none
Cc1cc2c(n1-c1ccc(Br)cc1)CC(C)(C)CC2=O	none | Myeloid diff CP1 inactive | GFP autofluor inactive
CCN1CCSc2ccc(C(=O)NCc3cccc(Br)c3)cc21	none
Cc1[nH]c2c([N+](=O)[O-])cccc2c1C	none
COc1ccc(CNC(=O)c2cccc3c(-c4cccnc4)coc23)cc1OC	none (no result: Rce1 inhib, T cell modulator, GRK2 aptamer HTS) | Myeloid diff CP1 inactive | GFP autofluor inactive
CCOC(=O)c1c(C)[nH]c(C(=O)COC(=O)c2ccc(F)c(S(=O)(=O)N3CCOCC3)c2)c1C	Myeloid diff 2 active | Myeloid diff CP1 inactive | GFP autofluor inactive
COc1cccc(NC(=O)N2CCN(c3nc(-c4cccc(OC)c4)cs3)CC2)c1	none
O=C(Nc1cccc2c1CCCC2)c1cc(C2CCCCN2C(=O)c2cccs2)on1 (centres undefined)	none (no result: Rce1 inhib, T cell modulator, GRK2 aptamer HTS)
CC(=O)NC(CC(=O)NCCCn1ccc2ccccc21)c1ccccc1 (centres undefined)	none
Cc1cccc(N=C2NC(=O)/C(=C/c3cccn3C)S2)c1	none
C=CCNC(=S)N1CCC2CC1c1c(Cl)cccc12 (centres undefined)	none (no result: Rce1 inhib, T cell modulator, GRK2 aptamer HTS)
c1ccc(-c2csc(NC3CCCCC3)n2)cc1	none (no result: Rce1 inhib, Myeloid diff 2)
Cc1ccc(C)c(/C(O)=C2\C(=O)C(=O)N(CCCn3ccnc3)C2c2ccncc2)c1 (centres undefined)	Myeloid diff 2 active | Myeloid diff CP1 inactive | GFP autofluor inactive
COc1cccc(NC(=S)NCc2ccc3c(c2)cc(C)n3C)c1	none (no result: T cell modulator, GRK2 aptamer HTS)
Cc1cc(C)c(NC(=O)CNC(=O)COC(=O)C2CCN(c3ccc(C(F)(F)F)cn3)CC2)c(C)c1	none
CC(C)(C)c1ccc(S(=O)(=O)NCCOCC(F)(F)C(F)F)cc1	Myeloid diff 2 active | Myeloid diff CP1 inactive | GFP autofluor inactive
COC(=O)NNC(=O)COc1ccc2ccccc2c1Br	none | Myeloid diff CP1 inactive | GFP autofluor inactive
CCN(Cc1nc2cc(Cl)ccc2c(=O)[nH]1)C(=O)c1cc2c(s1)CCCCC2	none (no result: Rce1 inhib, T cell modulator, GRK2 aptamer HTS) | Myeloid diff CP1 inactive | GFP autofluor inactive
FC(F)(F)c1cc(C(F)(F)F)c2ccc(N3CCN(c4ccc(Cl)cc4)CC3)nc2n1	none
Cc1cccc(NC(=O)CC2CCC2)c1	none | Myeloid diff CP1 inactive | GFP autofluor inactive
COCOc1cccc(CN2CCC2(C)C(=O)Nc2ccc(C)c(O)c2)c1 (centres undefined)	none (no result: Rce1 inhib, T cell modulator, GRK2 aptamer HTS)
CCCC1=[N+](CC(=O)c2ccccc2)CCn2c(C)ccc21	Myeloid diff 2 active (no result: Rce1 inhib) | Myeloid diff CP1 inactive | GFP autofluor inactive
O=C(Nc1nccs1)c1ccc(-c2ccc([N+](=O)[O-])cc2)o1	Myeloid diff 2 active | Myeloid diff CP1 inactive | GFP autofluor inactive
O=C(Nc1ccc(N2CCN(C(=O)c3ccco3)CC2)c(Cl)c1)c1cc2ccccc2o1	none
O=C(/C=C\c1ccco1)NC(=S)Nc1ccccc1O	none | Myeloid diff CP1 inactive | GFP autofluor inactive
CC1=C(C(=O)N2CCCCCC2)CC(CC(=O)NCCCN(C)C)C(=O)N1Cc1ccc(C(C)(C)C)cc1 (centres undefined)	none (no result: Rce1 inhib, T cell modulator, GRK2 aptamer HTS, Rin1-Abl PPI inh)
N#CCCn1cnc2c(=S)nc[nH]c21	Myeloid diff 2 active | Myeloid diff CP1 inactive | GFP autofluor inactive
Cc1ccc(NC(=O)CN(C)C(=O)c2cc(-c3ccco3)nc3ccccc23)cc1	GRK2 aptamer HTS 83 | Myeloid diff CP1 inactive | GFP autofluor inactive
COC(=O)C1=CN(Cc2ccc(OC)c(OC)c2)C=C(C(=O)OC)C1c1cccc(F)c1	Myeloid diff 2 active (no result: Rce1 inhib) | Myeloid diff CP1 inactive | GFP autofluor inactive
O=C(COC(=O)c1cnc(Cl)c(Cl)c1)NC1CC1	none (no result: Rce1 inhib)
CN(C(=O)c1cccc(NC(=O)Cc2ccc(NC(=O)C3CCN(C(=O)C4CCC4)CC3)cc2)c1)C1CC1	none (no result: Rce1 inhib, T cell modulator, GRK2 aptamer HTS)
C(=C\c1ccccn1)/c1ccccn1	none | Myeloid diff CP1 inactive | GFP autofluor inactive
COc1ccc(N2CCN(C(=O)CSc3nnc(-c4cccnc4)n3-c3ccc(F)cc3)CC2)cc1	none
Cn1c(N)c(C(=O)COC(=O)c2ccccc2C(=O)c2ccc(Cl)cc2)c(=O)n(C)c1=O	none (no result: Rce1 inhib) | Myeloid diff CP1 inactive | GFP autofluor inactive
CN(CCc1ccccc1)C(=O)c1ccc(NC(=O)Cc2cccc(NC(=O)C3CCN(C(=O)C4CCC4)CC3)c2)cc1	none (no result: Rce1 inhib, T cell modulator, GRK2 aptamer HTS)
COc1ccccc1OCCn1c(=O)oc2ccc(C)cc21	Myeloid diff 2 active | Myeloid diff CP1 inactive | GFP autofluor inactive
CN(Cc1ccccc1)C(=O)c1ccc(NC(=O)Cc2cccc(NC(=O)C3CCN(C(=O)C4CCCCC4)CC3)c2)cc1	none (no result: Rce1 inhib)
Cc1cc(O)ccc1Nc1nc(-c2cccnc2)cs1	none
CN(CC(=O)Nc1ccc(F)cc1)C(=O)c1cc(-c2ccco2)nc2ccccc12	none
Cc1cc(C)cc(C(=O)/C=C2\NC(=O)CS2)c1	none | Myeloid diff CP1 inactive | GFP autofluor inactive
Cc1c(-c2ccccc2)oc2c(C(=O)OCC(=O)Nc3ccc(C(N)=O)cc3)cccc2c1=O	none
O=C(CCn1c(=O)oc2ccccc21)Nc1cccc([N+](=O)[O-])c1	none
CN(C)S(=O)(=O)NCC1CCCN(Cc2cc3ccccc3s2)C1 (centres undefined)	none | Myeloid diff CP1 inactive | GFP autofluor inactive
C[C@H](N)C(=O)N1CCC(C(=O)N[C@@H](Cc2ccccc2)C(=O)Nc2ccc(F)cc2)CC1	none (no result: Rce1 inhib) | Myeloid diff CP1 inactive | GFP autofluor inactive
CS(=O)(=O)Nc1cccc(C(=O)OCCCOc2ccc(F)cc2)c1	none
c1ccc(CSc2cc3ccccc3[nH]2)cc1	none

Compound activity from PubChem.
